The assay addresses Trypanothione reductase (Trypanosoma cruzi, UniProt P28593). The assay is described as follows: The compound was evaluated for inhibition of trypanothione reductase enzyme. Summed up: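 Substrate oxidised trypanothione at six levels spanning 0.25–5 × Km, with inhibitor at four experimentally chosen concentrations. Each condition run in triplicate. Ki obtained by fitting rates to the noncompetitive inhibition equation v = Vmax[S]/(1+[I]/Ki)/(Km+[S]).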

Sequence of Trypanothione reductase (P28593 whole entry): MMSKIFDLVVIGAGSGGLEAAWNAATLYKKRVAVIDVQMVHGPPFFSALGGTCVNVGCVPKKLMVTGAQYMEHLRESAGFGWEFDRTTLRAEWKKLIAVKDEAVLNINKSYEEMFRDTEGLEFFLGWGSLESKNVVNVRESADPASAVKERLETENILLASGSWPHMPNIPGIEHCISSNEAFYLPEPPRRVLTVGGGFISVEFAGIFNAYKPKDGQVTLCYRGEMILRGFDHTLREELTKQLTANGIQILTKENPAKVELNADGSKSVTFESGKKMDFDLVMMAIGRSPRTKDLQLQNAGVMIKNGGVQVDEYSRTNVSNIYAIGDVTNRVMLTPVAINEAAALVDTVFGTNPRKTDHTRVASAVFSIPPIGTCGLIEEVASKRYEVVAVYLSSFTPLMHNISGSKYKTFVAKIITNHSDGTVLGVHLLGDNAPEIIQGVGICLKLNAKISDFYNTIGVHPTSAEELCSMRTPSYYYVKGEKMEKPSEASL

As to `COc1ccc2[nH]cc(CC(=O)NCCCNCCCCNCCCNC(=O)Cc3c[nH]c4ccc(OC)cc34)c2c1`, the Ki turned out to be 280 nM.
In the case of `O=C(NCCCCNCCCNC(=O)c1cnc2cc(C(F)(F)F)ccc2c1O)c1cnc2cc(C(F)(F)F)ccc2c1O`, the Ki worked out at 850 nM.
To `O=C(CCc1c[nH]c2ccccc12)NCCCNCCCCNCCCNC(=O)CCc1c[nH]c2ccccc12` belongs 350 nM; to `O=C(Cc1c[nH]c2ccccc12)NCCCNCCCCNCCCNC(=O)Cc1c[nH]c2ccccc12`, 390 nM.
Then `O=C(Cc1c[nH]c2ccc(Br)cc12)NCCCNCCCCNCCCNC(=O)Cc1c[nH]c2ccc(Br)cc12`, with 76 nM; and `O=C(CCCc1c[nH]c2ccccc12)NCCCNCCCCNCCCNC(=O)CCCc1c[nH]c2ccccc12`, with 1260 nM; and `O=C(NCCCNCCCCNCCCNC(=O)c1cnc2cc(C(F)(F)F)ccc2c1O)c1cnc2cc(C(F)(F)F)ccc2c1O`, with 750 nM.
To `O=C(CCc1ccc(O)c(O)c1)NCCCNCCCCNCCCNC(=O)CCc1ccc(O)c(O)c1` [KUKOAMINE A] belongs 1390 nM.
